# Hits are enriched below; roughly 3% of the tested compounds scored in any of these assays.
# UCH37 DUB inh: inhibitors of human UCH37 deubiquitinase, primary screen, biochemical, Ub-AMC cleavage, fluorescence. Ubiquitin carboxyl-terminal hydrolase isozyme L5 (Homo sapiens), Q9Y5K5. 330,000 compounds, 0.33% hits. inhibition, % (concentration not given with the values). purified proteasome/UCH37;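 active = mean inhibition over replicate wells above about 20%, limit read from the data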;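 also: 0% = compound-free wells with enzyme and 100% = wells lacking proteasome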
#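 system = Proteasome-associated human UCH37 deubiquitinase | amount = 0.15 nM proteasome as dispensed | medium = pH 7.4 Tris-HCl (50 mM) with ovalbumin, ATP-MgCl2, DTT | incubation = 30 min preincubation with enzyme, 25 min cleavage at room temperature | detection = AMC fluorescence 355/460 nm | read-out basis = percent inhibition | controls = no-proteasome and no-compound wells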
# MEKK2 WT-MEK5: modulators of MEK5 binding to wildtype MEKK2, primary screen, biochemical, multiplex bead flow cytometry, Alexa488-MEK5 | Mitogen-activated protein kinase kinase kinase 2 (Homo sapiens), Q9Y2U5 | Alexa488-MEK5 binding to MEKK2 WT; actives lie on both sides | 290,000 compounds, 1.1% hits | binding response (% of control), % at 10 µM; in the data active = binding response below about 67% or above about 130%
# Apaf1 inhib: inhibitors of human Apaf-1 apoptosome, primary screen, biochemical, DEVD-Rh110 fluorescence, uHTS; 330,000 compounds, 0.71% hits; Apoptotic protease-activating factor 1 (Homo sapiens), O14727; reconstituted apoptosome caspase-3 activity; inhibition, % at 20 µM; active = inhibition of at least 40% at 20 µM;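 also: plate controls were DMSO wells for no effect and DEVD-CHO caspase inhibitor wells for full effect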
#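 Material: reconstituted apoptosome with Apaf-1, cytochrome c, caspase-9, procaspase-3, dATP / Buffer or medium: pH 7.5 Hepes buffer with CHAPS, BSA, DTT / Also added: cytochrome c with DEVD-Rh110 / Schedule: compound with Apaf-1, dATP, procaspase-3 30 min, then 50 min reaction, room temperature / Technique: rhodamine 110 fluorescence at Ex 480/Em 540 nm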
# UBC13 polyUb: UBC13 polyubiquitin chain formation inhibitors, primary screen, biochemical, TR-FRET, uHTS; Ubiquitin-conjugating enzyme E2 N (Homo sapiens), P61088; inhibition, % at 20 µM; 330,000 compounds, 0.47% hits; in the data active = inhibition above about 45%, passing the limit was not always enough
# MEKK3 PB1 HTS: modulators of MEKK3-MEK5 PB1 binding, primary screen, biochemical, wildtype MEKK3, multiplex bead flow cytometry, Alexa488-MEK5. Mitogen-activated protein kinase kinase kinase 3 (Homo sapiens), Q99759. bead-based flow cytometry, Alexa488-MEK5 binding to MEKK3; actives lie on both sides; 0 = blocked by unlabeled MEK5, 100 = vehicle. binding response (% of control), % at 10 µM. 290,000 compounds, 1.4% hits;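 active = binding response more than 3 SD above or below the average of its plate-row segment, actives on both sides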;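 also: Alexa488 bead fluorescence after subtracting the streptavidin-only scavenger bead signal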
# Target sequence (Q99759 whole entry, looked up): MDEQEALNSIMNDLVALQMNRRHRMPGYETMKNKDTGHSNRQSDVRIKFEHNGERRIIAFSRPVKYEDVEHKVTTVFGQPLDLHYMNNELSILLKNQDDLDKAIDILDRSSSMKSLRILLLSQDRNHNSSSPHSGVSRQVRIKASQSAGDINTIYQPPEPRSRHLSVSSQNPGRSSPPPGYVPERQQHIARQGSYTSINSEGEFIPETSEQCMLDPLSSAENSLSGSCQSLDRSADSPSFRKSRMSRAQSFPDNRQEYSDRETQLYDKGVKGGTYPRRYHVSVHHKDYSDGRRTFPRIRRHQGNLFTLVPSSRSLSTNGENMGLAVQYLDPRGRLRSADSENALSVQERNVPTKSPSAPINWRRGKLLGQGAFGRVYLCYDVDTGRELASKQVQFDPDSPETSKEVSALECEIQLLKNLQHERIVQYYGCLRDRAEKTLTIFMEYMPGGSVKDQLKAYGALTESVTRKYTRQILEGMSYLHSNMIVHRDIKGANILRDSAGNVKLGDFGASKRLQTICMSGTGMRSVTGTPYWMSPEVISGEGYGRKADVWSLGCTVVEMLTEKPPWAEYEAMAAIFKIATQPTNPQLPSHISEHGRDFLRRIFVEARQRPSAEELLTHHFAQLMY
# MEKK2 mut-MEK5: MEK5 binding signal on mutant MEKK2 PB1, primary screen, biochemical, multiplex bead flow cytometry, Alexa488-MEK5; Alexa488-MEK5 binding to MEKK2 mutant; percent response, % at 10 µM; 290,000 compounds, 0.35% hits; in the data active = percent response above about 24%, passing the limit was not always enough
# MEKK2wt confirm: modulators of MEK5 binding to wildtype MEKK2, confirmation, biochemical, single concentration, multiplex bead flow cytometry; shares compounds with MEKK3 PB1 HTS; Alexa488-MEK5 binding to MEKK2 WT; actives lie on both sides; binding response (% of control), % at 10 µM; 5,900 compounds, 2.4% hits; in the data active = binding response below about 16% or above about 210%; inactive = in between
# MEKK2mut confirm: mutant MEKK2 PB1-MEK5 binding signal retest – biochemical, single concentration, multiplex bead flow cytometry, confirmation | shares compounds with MEKK3 PB1 HTS | Alexa488-MEK5 binding to MEKK2 mutant | percent response, % at 10 µM | 5,900 compounds, 2% hits; in the data active = percent response mostly above about 71%, no sharp cut-off; inactive = mostly below about 38%;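 also: higher means compound restores mutant binding toward wildtype level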
# MEKK3-MEK5 inh: MEKK3 wild-type PB1 binding to MEK5, inhibitors, confirmation, biochemical, bead multiplex flow cytometry, single concentration, wildtype; shares compounds with MEKK3 PB1 HTS; Alexa488-MEK5 binding to MEKK3; active compounds read low; 5,900 compounds, 1.8% hits; binding response (% of control), % at 10 µM;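 active = binding response below 72% of control, or above a set upper limit, though filed actives all read lower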;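 also: 100% = DMSO only wells and 0% = binding blocked by excess unlabeled MEK5; lower values mean stronger disruption of MEK5 binding to MEKK3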
# The depositor's hits bear a star; i = inactive; / = no result given; [ ] = dose if it differs, or a comment.
SMILES,UCH37 DUB inh,MEKK2 WT-MEK5,Apaf1 inhib,UBC13 polyUb,MEKK3 PB1 HTS,MEKK2 mut-MEK5,MEKK2wt confirm,MEKK2mut confirm,MEKK3-MEK5 inh
Cc1cc(C)cc(OC(=O)c2cccnc2)c1,-0.9,107.0,-1.4,4.0,103.0,7.0,/,/,/
CCCCNC(=O)C1CC(c2ccccc2[N+](=O)[O-])=NO1 (centres undefined),-1.2,102.0,1.0,-14.6,100.0,2.0,/,/,/
COc1ccc(C(=O)CSc2nnc(NC(=O)C3CC(=O)N(c4ccccc4)C3)s2)cc1 (centres undefined),4.5,105.0,13.9,-8.6,136.0*,1.0,104.0,9.0,104.0
Cc1ccc(C)c(N2CCN(C(=O)c3ccc(CSc4nc5ccncc5[nH]4)cc3)CC2)c1,2.0,2.0*[inhibitor],16.2,14.8,1.0*[inhibitor],-13.0,102.0,4.0,101.0
CC(C)NC(=S)NNc1ncnc2sc3c(c12)CC(C)(C)OC3,4.5,/,-2.0,-12.4,/,/,/,/,/
O=C(Oc1cccc(Br)c1)c1cccnc1,4.1,112.0,-1.6,6.5,115.0,1.0,/,/,/
CC1CCN(S(=O)(=O)c2cccc(C(=O)Nc3ccccc3)c2)CC1,-0.5,95.0,10.5,-3.6,97.0,-9.0,/,/,/
CN(C)CCCN(C(=O)CCSc1ccccc1)c1nc2cc3c(cc2s1)OCO3,2.3,153.0*,1.2,20.3,110.0,12.0,126.0,10.0,99.0
Cc1ccc(Cl)cc1NC(C#N)c1ccccc1 (centres undefined),-0.4,115.0,5.7,-3.5,129.0*,24.0,104.0,-1.0,102.0
O=C(Cn1cc(S(=O)(=O)N2CCN(c3ccccc3F)CC2)c2ccccc2c1=O)NCCCN1CCCCCC1,0.5,7.0*[inhibitor],18.5,34.1,3.0*[inhibitor],-45.0,124.0,13.0,105.0
O=C(Nc1nc(-c2ccc(F)cc2)cs1)c1ccc(N2C(=O)CCC2=O)cc1,4.7,79.0,7.4,9.0,74.0*[inhibitor],-7.0,93.0,-2.0,90.0
CN(C)CCCN(C(=O)COc1ccccc1)c1nc2cc3c(cc2s1)OCCO3,-1.5,122.0,1.3,19.6,102.0,5.0,/,/,/
CN(C(=O)c1cc2sccc2n1C)C1CCCCC1,1.6,99.0,12.7,-1.9,101.0,4.0,/,/,/
O=C(O)C(Cc1cc2ccccc2[nH]1)N1C(=O)C2CC=C(Cl)CC2C1=O (centres undefined),7.4,100.0,-6.8,-5.2,96.0,6.0,/,/,/
CC1=NN(c2ccc(C)cc2)C(=O)/C1=C\C=C\c1ccccc1,1.0,100.0,22.2,-40.5,97.0,-2.0,/,/,/
CCN(CC(=O)NC(C)(C)C)C(=O)CCl,1.0,104.0,-1.6,-1.6,136.0*,0.0,99.0,-2.0,99.0
COc1cccc(Nc2nc(NCC3CCCO3)c3ccccc3n2)c1 (centres undefined),-29.3,144.0*,32.6,42.2,106.0,20.0,141.0,31.0,105.0
CCNC(=S)NCc1ccc(F)cc1,4.7,109.0,5.5,-0.6,134.0*,-1.0,102.0,-2.0,98.0
COc1ccc(C2=Nn3c(nnc3-c3ccccc3OC)SC2)cc1OCC1CC1,0.7,/,30.5,9.6,/,/,/,/,/

# Screening data deposited in PubChem BioAssay by several laboratories.
